Rows were chosen to be rich in hits. Some 4.4% of all compounds tested hit in one or more screens of this group.
GRIN3A LBD mod: binders of NR3A ligand-binding domain, primary screen, biophysical, differential scanning fluorimetry, uHTS. Glutamate receptor ionotropic, NMDA 3A (GRIN3A) ligand-binding domain. NR3A LBD differential scanning fluorimetry, Tm shift; 0% = protein alone, 100% = glycine-bound protein. Tm shift relative to glycine control, % at 25 µM. actives 2.5% (n = 340,000). AID 1259313, 2017;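 active means melting temperature shift of at least 10% of the positive control shift, at one fixed dose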
SENP1 inh: human SENP1 catalytic domain inhibitors, primary screen, biochemical, FRET, uHTS | Sentrin-specific protease 1 (Homo sapiens), Q9P0U3 | recombinant SENP1 catalytic domain, CyPet-SUMO1-YPet FRET cleavage | inhibition, % at 10 µM | actives 0.21% (n = 360,000);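 active means inhibition at least 30% at 10 µM, raw YFP signal under a set limit, fluorescence ratio 0.5 to 1.5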;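 further: 0% = enzyme with DMSO and 100% = no enzyme wells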
Target sequence (Q9P0U3 419-644 limits assumed): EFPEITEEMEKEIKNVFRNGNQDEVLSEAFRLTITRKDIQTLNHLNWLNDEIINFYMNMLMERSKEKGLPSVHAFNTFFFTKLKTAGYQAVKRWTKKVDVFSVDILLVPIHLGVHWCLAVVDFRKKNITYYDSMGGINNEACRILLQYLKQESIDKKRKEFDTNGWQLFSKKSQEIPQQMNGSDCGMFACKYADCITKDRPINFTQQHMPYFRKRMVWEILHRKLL
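Test system: human SENP1 catalytic domain; medium: Tris pH 8 buffer plus EDTA, NaCl, BME, BSA, NP40, catalase; incubation: 50 min reaction at room temperature; technique: FRET, CFP and YFP emission; controls: no-enzyme low control and enzyme-plus-DMSO high control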
EBI2 antag: EBI2 receptor antagonists, beta-arrestin recruitment, primary screen, cell-based, luminescence, 7a,25-OHC stimulation, uHTS. G-protein coupled receptor 183 (Homo sapiens), P32249. 7a,25-OHC stimulated. inhibition, % at 5 µM. actives 0.81% (n = 360,000). AID 651636, 2012; in the data active means inhibition above about 38%;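 further: enzyme fragment complementation signal reports receptor beta-arrestin coupling in cells; 0% = agonist plus DMSO wells and 100% = wells without agonist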
Target sequence (P32249 whole entry, looked up, the tested form may be a part): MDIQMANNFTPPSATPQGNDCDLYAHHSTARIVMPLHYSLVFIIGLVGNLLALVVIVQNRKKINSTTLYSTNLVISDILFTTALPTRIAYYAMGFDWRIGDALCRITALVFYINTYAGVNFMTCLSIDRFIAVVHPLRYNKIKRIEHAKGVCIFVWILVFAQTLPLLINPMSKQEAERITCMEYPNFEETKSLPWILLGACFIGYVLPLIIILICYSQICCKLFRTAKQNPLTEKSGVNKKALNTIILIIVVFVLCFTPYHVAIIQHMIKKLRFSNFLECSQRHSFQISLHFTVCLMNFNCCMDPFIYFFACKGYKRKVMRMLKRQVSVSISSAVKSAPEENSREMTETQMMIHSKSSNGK
MPTP inh: mitochondrial permeability transition pore inhibitors, primary screen, biochemical, isolated mouse mitochondria, absorbance; Ca2+ swelling absorbance, 30 min; inhibition, % at 10 µM; actives 1.4% (n = 360,000); AID 602449, 2012;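 active means inhibition of 50% or more, scaled per plate between neutral and stimulator controls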;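 further: 0% = DMSO wells given calcium and 100% = 1 mM EGTA wells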
EBI2 conf: EBI2 antagonist hit retest, beta-arrestin, confirmation, cell-based, single concentration, luminescence, 7a,25-OHC stimulation; shares compounds with EBI2 antag; 7a,25-OHC antagonism; inhibition, % at 5 µM; actives 29% (n = 2,400); AID 651997, 2013;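 active means inhibition of at least 50%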
EBI2 agonist: EBI2 agonist activity of antagonist hits, confirmation, counter-screen for EBI2 antagonist project, cell-based, single concentration, agonist mode, luminescence; 2,400 tested, under 10 active; AID 652000, 2013; EBI2-expressing cells, 60 min; 0% vehicle, 100% 7α,25-dihydroxycholesterol control; activation, % at 5 µM; shares compounds with EBI2 antag;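 active means activation of at least 50%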
bGal counter: E. coli beta-galactosidase enzyme inhibition, confirmation, counter-screen for EBI2 antagonist project, biochemical, luminescence, single concentration; purified beta-galactosidase, luminescent Galacton Star, 15 min; inhibition, % at 5 µM; actives 1% (n = 2,400); AID 652176, 2013; shares compounds with EBI2 antag;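 active means replicate-average signal at least 3 plate SD below neutral wells, shown as high inhibition, flagging enzyme-inhibiting false positives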;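 further: 0% = DMSO wells with enzyme and 100% = wells lacking enzyme; higher means stronger loss of beta-gal luminescence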
Active calls of the source: *; . = no result given.

SMILES	GRIN3A LBD mod	SENP1 inh	EBI2 antag	MPTP inh	EBI2 conf	EBI2 agonist	bGal counter
COc1ccc(OCCN2CCN(S(=O)(=O)c3ccccc3C(F)(F)F)CC2)cc1	3	0	60*	0	50*	1	-4
CCOc1ccc(CCNC(=O)COC(=O)CNS(=O)(=O)c2ccc(NC(C)=O)cc2)cc1OCC	-1	-5	1	0	.	.	.
COc1ccc(CNc2oc(COc3ccc(Cl)cc3)nc2C#N)cc1	3	-1	42*	7	29	0	1
Cc1ccc(S(=O)(=O)N[C@@H](C)CO)cc1	.	1	2	0	.	.	.
COc1ccc(OCCNC(=O)C(c2ccccc2)c2ccccc2)cc1	0	2	85*	1	52*	-1	-10
COc1ccccc1N1CCN(C(=O)c2cc(-c3ccc(C)cc3)on2)CC1	-3	-1	64*	0	44	0	1
O=C(CCCOc1ccc(Cl)cc1Cl)Nc1ccccc1C(=O)O	-6	1	-5	8	.	.	.
O=C1N=C(N2CCCCC2)S/C1=C\c1ccc(Cl)cc1	1	2	86*	0	55*	0	10
O=C(COc1ccc(Cl)cc1)NCCSCc1cccc(Cl)c1	-41	-1	66*	1	29	2	6
CSCCC(NC(=O)c1ccccc1)C(=O)NCCc1ccc2c(c1)OCCO2 (centres undefined)	-1	1	-4	0	.	.	.
O=C(/C=C1\OCc2cc(OCc3ccccc3)ccc21)OCc1ccccc1	.	9	46*	4	32	-1	-15
CC(C)(C)c1nnc(NC(=S)Nc2ccccc2)s1	-2	2	-8	1	.	.	.
O=C(Nc1cccc(-c2csc(Nc3cccc(C(F)(F)F)c3)n2)c1)c1ccccc1	29*	-3	46*	2	23	-1	-15
CCOc1ncccc1C(=O)Nc1ccc(C(=O)Nc2ccc(OC)cc2)cc1	-1	0	57*	2	31	2	1
CSc1ccc(C2=CC(=O)C[C@H](c3ccc4c(c3)OCO4)C2)cc1	-7	-7	41*	-1	28	-1	-4
CCOC(=O)C1(CCOc2ccccc2)CCN(C(=O)c2ccc(-n3cccn3)cc2)CC1	-2	0	88*	1	68*	0	7
C[C@]12c3[nH]c4cc(-c5ccco5)ccc4c3CCN1C(=O)[C@@H](CC(=O)NCC13CC4CC(CC(C4)C1)C3)C[C@@H]2C(=O)N1CCCCC1	0	-34	44*	-2	13	-1	-4
CN(C)S(=O)(=O)c1ccc(C(=O)Nc2ccc(Cl)cc2)cc1	-2	1	53*	0	50*	3	-3
CC(=O)c1ccc(NC(=O)CCc2nnc3ccc(N4CCCC4)nn23)cc1	-2	0	-14	-2	.	.	.
Cc1cc(C)c(S(=O)(=O)ON2C(=O)c3ccccc3C2=O)cc1C	9	-3	-1	0	.	.	.
C=CCOc1ccc(C2C(C(=O)c3ccco3)=C(O)C(=O)N2c2nnc(C)s2)cc1 (centres undefined)	0	18	-13	0	.	.	.
COC(=O)[C@@H]1CCCN1C(=O)CCc1nnc(CCC2CCCCC2)o1	0	0	-14	1	.	.	.
O=C(/C=C/c1cn(-c2ccccc2)nc1-c1cccnc1)c1ccco1	-7	-4	44*	2	65*	3	2
COc1ccc(CCNC(=O)c2ccc(N(C)S(=O)(=O)c3ccc(C)cc3)cc2)cc1	-3	2	17	1	.	.	.
NC(=O)c1cccc(Nc2nc(C(N)COCc3ccccc3)cs2)n1 (centres undefined)	.	-1	-3	0	.	.	.
SMILES	GRIN3A LBD mod	SENP1 inh	EBI2 antag	MPTP inh	EBI2 conf	EBI2 agonist	bGal counter
Cc1cc(Cl)ccc1OCC(=O)N1CCN(c2ncccn2)CC1	-1	1	56*	-2	36	0	-18
CC1(C)CC(=O)C(C=NCC2CCN(C(=S)Nc3cccc(Cl)c3)CC2)=C(O)C1	-1	1	3	0	.	.	.
Cc1oc(S(=O)(=O)N(C)C)cc1C(=O)Nc1ccc(F)cc1	1	3	3	0	.	.	.
COc1ccc(OCCCC(=O)N2CCN(S(=O)(=O)c3cccc(F)c3)CC2)cc1	1	0	58*	-3	29	0	3
CCOc1ccc(NC(=O)N2CCC(c3ccc(C)cc3)C2)cc1 (centres undefined)	3	-1	81*	-1	55*	0	3
CCOc1ccccc1-n1nnnc1SC(C)C(=O)OC (centres undefined)	1	0	3	-1	.	.	.
O=C(OCc1nnc(-c2ccc(Cl)cc2)o1)C12CC3CC(CC(O)(C3)C1)C2	-1	-1	0	-1	.	.	.
COc1ccc(CCNC(=O)COC(=O)/C=C/c2ccc(OC)c(OC)c2)cc1	1	3	20	3	.	.	.
COC(=O)[C@@]12C[C@@H](CC(=O)NCC3CCCCC3)C(=O)N(Cc3ccccc3)C1=CCC(C)(C)C2	.	-4	7	1	.	.	.
CS(=O)(=O)N1CC(C(=O)NC2CC2)Oc2ccc(Cl)cc21 (centres undefined)	-2	0	-12	1	.	.	.
Cc1cc2cc(CNC(=O)c3ccc(S(=O)(=O)N4CCCCC4)cc3)ccc2[nH]1	-1	-14	47*	2	36	1	8
COc1ccccc1N1CCN(C(=O)c2cc(-c3ccc(F)cc3)on2)CC1	3	1	57*	0	48	-1	6
Cc1ccc(Cn2c(CCC(=O)O)nc3ncccc3c2=O)cc1	0	0	-1	0	.	.	.
Cc1ccc(N2CCN(c3ccc(C)cc3)C2c2ccncc2)cc1	0	3	51*	3	21	-1	-8
COc1ccc(NC(=O)N(C)C[C@H]2Oc3ccc(NS(=O)(=O)c4cccs4)cc3C(=O)N([C@@H](C)CO)C[C@@H]2C)cc1	3	1	-5	-2	.	.	.
